Results reported in PMC3149845 (The Journal of neuroscience : the official journal of the …, 2011).
Changes are numbered by the printed parent chain. Entries after “also recorded” stand apart in the source; their conditions may differ. Peptide text beside a SMILES is read from it.

Assays:
hTas1R2:S40T+hTas1R3 = target: T1, hTas1R2:S40T+hTas1R3 (Homo sapiens, UniProt Q8TE23, S40T); assay: Ca2+ mobilization, mutated human receptor; type: cell-based; conditions: aspartame 10mM, neotame 1mM, sucralose 2 mM; compared with hTas1R2/hTas1R3
T1 sequence (Q8TE23 20-839 S40T): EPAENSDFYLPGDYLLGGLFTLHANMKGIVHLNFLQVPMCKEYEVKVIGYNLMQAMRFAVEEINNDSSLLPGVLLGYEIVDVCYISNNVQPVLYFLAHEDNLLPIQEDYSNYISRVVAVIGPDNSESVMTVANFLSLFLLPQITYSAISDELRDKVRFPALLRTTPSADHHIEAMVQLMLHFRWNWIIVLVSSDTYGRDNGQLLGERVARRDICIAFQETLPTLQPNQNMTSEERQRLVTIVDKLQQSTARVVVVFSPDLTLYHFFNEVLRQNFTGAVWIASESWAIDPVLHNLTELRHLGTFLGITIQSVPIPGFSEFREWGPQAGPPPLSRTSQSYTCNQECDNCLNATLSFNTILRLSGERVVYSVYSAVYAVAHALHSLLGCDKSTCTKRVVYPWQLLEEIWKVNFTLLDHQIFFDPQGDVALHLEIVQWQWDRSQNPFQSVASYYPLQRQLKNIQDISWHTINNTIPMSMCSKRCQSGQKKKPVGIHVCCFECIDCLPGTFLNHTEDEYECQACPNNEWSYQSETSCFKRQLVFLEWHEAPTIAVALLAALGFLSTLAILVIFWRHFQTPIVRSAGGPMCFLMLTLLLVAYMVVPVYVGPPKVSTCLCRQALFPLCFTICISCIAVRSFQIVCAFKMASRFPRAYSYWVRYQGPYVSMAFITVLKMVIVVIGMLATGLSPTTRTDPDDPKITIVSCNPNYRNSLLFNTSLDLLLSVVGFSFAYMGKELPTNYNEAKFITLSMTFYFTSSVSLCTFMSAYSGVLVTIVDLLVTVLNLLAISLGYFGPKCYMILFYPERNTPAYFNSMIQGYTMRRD
T1 sequence (Q7RTX0 21-852 partner): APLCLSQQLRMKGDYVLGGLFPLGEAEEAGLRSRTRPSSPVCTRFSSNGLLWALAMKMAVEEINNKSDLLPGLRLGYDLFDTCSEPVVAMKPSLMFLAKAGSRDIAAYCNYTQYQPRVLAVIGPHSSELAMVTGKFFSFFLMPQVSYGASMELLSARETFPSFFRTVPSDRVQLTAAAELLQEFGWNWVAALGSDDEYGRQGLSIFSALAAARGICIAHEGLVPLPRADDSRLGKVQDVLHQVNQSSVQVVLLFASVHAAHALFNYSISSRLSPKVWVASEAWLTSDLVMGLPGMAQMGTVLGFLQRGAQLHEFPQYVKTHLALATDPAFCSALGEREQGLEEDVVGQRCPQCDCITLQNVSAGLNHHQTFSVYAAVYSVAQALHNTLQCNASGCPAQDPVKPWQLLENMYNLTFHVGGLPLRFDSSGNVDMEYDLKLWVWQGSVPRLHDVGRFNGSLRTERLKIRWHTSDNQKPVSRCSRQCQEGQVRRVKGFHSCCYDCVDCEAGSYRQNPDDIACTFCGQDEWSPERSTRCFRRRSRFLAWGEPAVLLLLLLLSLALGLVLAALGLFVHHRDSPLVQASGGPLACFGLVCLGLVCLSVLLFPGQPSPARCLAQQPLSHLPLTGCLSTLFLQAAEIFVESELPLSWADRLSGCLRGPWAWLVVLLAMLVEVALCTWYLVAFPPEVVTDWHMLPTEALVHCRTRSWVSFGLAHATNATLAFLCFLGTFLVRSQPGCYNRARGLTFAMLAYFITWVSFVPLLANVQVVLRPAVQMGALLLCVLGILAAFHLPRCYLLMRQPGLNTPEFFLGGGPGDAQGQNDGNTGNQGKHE
Procedure, shortened: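 HEK293E cells grown at 37°C in Opti-MEM with 5% FBS and seeded at 50,000/well. Cells co-lipofected with Tas1R plasmids and Gα16-gust44 (0.06 μg each per well); medium changed at 20 h, assayed 24 h later. Cells loaded 1 h with Fluo-4 AM in HEPES-buffered HBSS. Tastant added at 30 s; fluorescence (ex 488/em 525 nm) read every 2 s for 150 s more. ΔF/F normalised to human receptor maximal sucralose response; mean ± SEM, three independent experiments.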

[1] = target: sm(1–567)hTas1R2 + hTas1R3 (Saimiri sciureus, UniProt A3QP08, A682V/A736V/D779S/E587Q/F759L/F793L/I713V/L619P/L692M/M590I/M711T/N698S/S673P/S691G/T687I/T705P/V634L/V653A/V677M/V777A); assay: Ca2+ mobilization, chimera receptor; type: cell-based, human/squirrel monkey; conditions: aspartame 10mM, neotame 1mM, sucralose 2 mM; compared with hTas1R2/hTas1R3
[2] = target: T2, hTas1R2:S40T/D142E+hTas1R3 (Homo sapiens, UniProt Q8TE23, D142E/S40T); assay: Ca2+ mobilization, mutated human receptor; type: cell-based; conditions: for calcium response to sweetener: aspartame 10mM, neotame 1mM, sucralose 2 mM, compared with hTas1R2/hTas1R3; for response in dose-response experiment: versus hTas1R2+hTas1R3
T2 sequence (Q8TE23 20-839 S40T/D142E): T1 sequence (Q8TE23 20-839 S40T) with D123E
T2 sequence (Q7RTX0 21-852 partner): T1 sequence (Q7RTX0 21-852 partner)

[3] = cited from earlier work
[4] = ΔF/F normalized to maximum response of hTas1R2/hTas1R3 to neotame

SMILES | calcium response to sweetener (hTas1R2:S40T+hTas1R3) | calcium response to sweetener [1] | calcium response to sweetener [2] | response in dose-response experiment ([2]; dose-response) | sweet potency relative to sucrose ([3]; ref Meguro et al., 2000) | EC50 ([2]; HEK293E cells with Gα16-gust44, dose-response, calcium mobilization) | Bottom (B) of sigmoid dose-response fit [2, 4] | Top (T) of sigmoid dose-response fit [2, 4] | sweetness relative to aspartame ([3]; ref Garbow et al., 2001)
COC(=O)[C@H](Cc1ccccc1)NC(=O)[C@@H](N)CC(=O)O [aspartame, L-α-aspartly-L-phenylalanine methyl ester] (H-Asp-Phe-OMe) | abolished | no responses | abolished | no responses | 200 times | – | – | – | –
COC(=O)[C@H](Cc1ccccc1)NC(=O)[C@H](CC(=O)O)NCCC(C)(C)C [neotame] | did not affect significantly | no responses | significantly reduced; also recorded: reduced the response to neotame by half | weaker responses | – | 1400 µM | 1.387 | 61.12 | about 40 times
OC[C@H]1O[C@H](O[C@]2(CCl)O[C@H](CCl)[C@@H](O)[C@@H]2O)[C@H](O)[C@@H](O)[C@H]1Cl [sucralose] | significantly reduced | significant increase of the response | – | – | – | – | – | – | –
